According to ChEMBL document CHEMBL1177681, “Hybrid diarylbenzopyrimidine non-nucleoside reverse transcriptase inhibitors as promising new leads for improved anti-HIV-1 chemotherapy” (Bioorg Med Chem, 2010):

System: Human immunodeficiency virus 1
Experiment: Antiviral activity against HIV1 with reverse transcriptase F227L, V106A mutant infected in human MT4 cells assessed as protection against virus-induced cytopathogenicity after 4 days by MTT assay
Format: functional, organism-based
Conditions: Human immunodeficiency virus 1, MT4, 96 h
Method in brief: (§1)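 MT-4 cells at 1 × 10⁵ cells/mL were infected with the mutant HIV-1 at a multiplicity of infection of 0.02. Virus stocks were titred in MT-4 cells as CCID₅₀. Cells were plated at once onto serial compound dilutions, with DMSO stocks at 50 mM or higher. After 4 days at 37 °C, viable cells were counted by MTT. EC₅₀ is the concentration giving 50% protection from viral cytopathicity.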

| SMILES | EC50 |
| --- | --- |
| O=C1Nc2ccc(Cl)cc2[C@@](C#CC2CC2)(C(F)(F)F)O1 [EFAVIRENZ] | 104 nM |
| Cc1cc(C#N)cc(C)c1Oc1nc(Nc2ccc(C#N)cc2)nc2ccccc12 | 107 nM |
| Cc1ccnc2c1NC(=O)c1cccnc1N2C1CC1 [NEVIRAPINE] | > 15000 nM |
| CC(C)Nc1cccnc1N1CCN(C(=O)c2cc3cc(NS(C)(=O)=O)ccc3[nH]2)CC1 [DELAVIRDINE] | 9850 nM |
| COc1cc(C#N)cc(Cl)c1Oc1nc(Nc2ccc(C#N)cc2)nc2ccccc12 | 467 nM |

System: Human immunodeficiency virus 1
Experiment: Antiviral activity against wild type HIV1 LAI infected in human MT4 cells assessed as protection against virus-induced cytopathogenicity after 4 days by MTT assay
Format: functional, organism-based
Conditions: Human immunodeficiency virus 1, LAI, MT4, 96 h

| SMILES | EC50 |
| --- | --- |
| Cc1cc(C#N)cc(C)c1Oc1nc(Nc2ccc(C#N)cc2)nc2ccccc12 | 2.3 nM |
| Cc1ccnc2c1NC(=O)c1cccnc1N2C1CC1 [NEVIRAPINE] | 102 nM |
| CC(C)Nc1cccnc1N1CCN(C(=O)c2cc3cc(NS(C)(=O)=O)ccc3[nH]2)CC1 [DELAVIRDINE] | 610 nM |
| COc1cc(C#N)cc(Cl)c1Oc1nc(Nc2ccc(C#N)cc2)nc2ccccc12 | 5.4 nM |

System: not listed separately
Experiment: Selectivity index, CC50 for human MT4 cells to EC50 for wild type HIV1 3B
Format: toxicity, cell-based
Conditions: read-out: Ratio CC50/EC50
Method in brief: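 Selectivity index is calculated as CC50 in uninfected MT-4 cells divided by EC50 against HIV-1 IIIB. Both come from parallel 4-day MTT readings at 37 °C, with infection at multiplicity of infection 0.02.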

| SMILES | selectivity ratio |
| --- | --- |
| CCCOc1cc(C#N)cc(OC)c1Oc1nc(Nc2ccc(C#N)cc2)nc2ccccc12 | 408 |
| Cc1cc(Br)cc(Br)c1Oc1nc(Nc2ccc(C#N)cc2)nc2ccccc12 | 7930 |
| Cc1cc(C#N)cc(C)c1Oc1nc(Nc2ccc(C#N)cc2)nc2ccccc12 | 112000 |
| CC(C)Nc1cccnc1N1CCN(C(=O)c2cc3cc(NS(C)(=O)=O)ccc3[nH]2)CC1 [DELAVIRDINE] | > 92 |
| COc1cc(C#N)cc(Cl)c1Oc1nc(Nc2ccc(C#N)cc2)nc2ccccc12 | 46900 |

System: Human immunodeficiency virus 1
Experiment: Antiviral activity against HIV1 with reverse transcriptase E138K mutant infected in human MT4 cells assessed as protection against virus-induced cytopathogenicity after 4 days by MTT assay
Format: functional, organism-based
Conditions: Human immunodeficiency virus 1, MT4, 96 h
Method in brief: as §1

| SMILES | EC50 |
| --- | --- |
| O=C1Nc2ccc(Cl)cc2[C@@](C#CC2CC2)(C(F)(F)F)O1 [EFAVIRENZ] | 5.4 nM |
| Cc1cc(C#N)cc(C)c1Oc1nc(Nc2ccc(C#N)cc2)nc2ccccc12 | 11 nM |
| Cc1ccnc2c1NC(=O)c1cccnc1N2C1CC1 [NEVIRAPINE] | 162 nM |
| CC(C)Nc1cccnc1N1CCN(C(=O)c2cc3cc(NS(C)(=O)=O)ccc3[nH]2)CC1 [DELAVIRDINE] | 566 nM |
| COc1cc(C#N)cc(Cl)c1Oc1nc(Nc2ccc(C#N)cc2)nc2ccccc12 | 12 nM |

System: Human immunodeficiency virus 1
Experiment: Ratio of compound EC50 to nevirapine EC50 for wild type HIV1 3B
Format: functional
Conditions: not given

| SMILES | Ratio |
| --- | --- |
| Cc1cc(C#N)cc(C)c1Oc1nc(Nc2ccc(C#N)cc2)nc2ccccc12 | 731 |

System: Human immunodeficiency virus 1
Experiment: Antiviral activity against HIV1 with reverse transcriptase Y181C mutant infected in human MT4 cells assessed as protection against virus-induced cytopathogenicity after 4 days by MTT assay
Format: functional, organism-based
Conditions: Human immunodeficiency virus 1, MT4, 96 h
Method in brief: as §1

| SMILES | EC50 |
| --- | --- |
| O=C1Nc2ccc(Cl)cc2[C@@](C#CC2CC2)(C(F)(F)F)O1 [EFAVIRENZ] | 5.7 nM |
| Cc1cc(C#N)cc(C)c1Oc1nc(Nc2ccc(C#N)cc2)nc2ccccc12 | 31 nM |
| Cc1ccnc2c1NC(=O)c1cccnc1N2C1CC1 [NEVIRAPINE] | > 15000 nM |
| CC(C)Nc1cccnc1N1CCN(C(=O)c2cc3cc(NS(C)(=O)=O)ccc3[nH]2)CC1 [DELAVIRDINE] | 6250 nM |
| COc1cc(C#N)cc(Cl)c1Oc1nc(Nc2ccc(C#N)cc2)nc2ccccc12 | 49 nM |

System: Human immunodeficiency virus 1
Experiment: Antiviral activity against HIV1 with reverse transcriptase Y188L mutant infected in human MT4 cells assessed as protection against virus-induced cytopathogenicity after 4 days by MTT assay
Format: functional, organism-based
Conditions: Human immunodeficiency virus 1, MT4, 96 h
Method in brief: as §1

| SMILES | EC50 |
| --- | --- |
| O=C1Nc2ccc(Cl)cc2[C@@](C#CC2CC2)(C(F)(F)F)O1 [EFAVIRENZ] | 222 nM |
| Cc1cc(C#N)cc(C)c1Oc1nc(Nc2ccc(C#N)cc2)nc2ccccc12 | 36 nM |
| Cc1ccnc2c1NC(=O)c1cccnc1N2C1CC1 [NEVIRAPINE] | > 15000 nM |
| CC(C)Nc1cccnc1N1CCN(C(=O)c2cc3cc(NS(C)(=O)=O)ccc3[nH]2)CC1 [DELAVIRDINE] | 6430 nM |
| COc1cc(C#N)cc(Cl)c1Oc1nc(Nc2ccc(C#N)cc2)nc2ccccc12 | 280 nM |

System: Human immunodeficiency virus 1
Experiment: Antiviral activity against HIV1 with reverse transcriptase K103N mutant infected in human MT4 cells assessed as protection against virus-induced cytopathogenicity after 4 days by MTT assay
Format: functional, organism-based
Conditions: Human immunodeficiency virus 1, MT4, 96 h

| SMILES | EC50 |
| --- | --- |
| O=C1Nc2ccc(Cl)cc2[C@@](C#CC2CC2)(C(F)(F)F)O1 [EFAVIRENZ] | 66 nM |
| Cc1cc(C#N)cc(C)c1Oc1nc(Nc2ccc(C#N)cc2)nc2ccccc12 | ≤ 3.6 nM |
| CC(C)Nc1cccnc1N1CCN(C(=O)c2cc3cc(NS(C)(=O)=O)ccc3[nH]2)CC1 [DELAVIRDINE] | 6510 nM |
| COc1cc(C#N)cc(Cl)c1Oc1nc(Nc2ccc(C#N)cc2)nc2ccccc12 | ≤ 5.4 nM |

System: Human immunodeficiency virus 1
Experiment: Ratio of compound EC50 to delavirdine EC50 for wild type HIV1 3B
Format: functional
Conditions: not given

| SMILES | Ratio |
| --- | --- |
| Cc1cc(C#N)cc(C)c1Oc1nc(Nc2ccc(C#N)cc2)nc2ccccc12 | 266 |

System: Human immunodeficiency virus 1
Experiment: Antiviral activity against wild type HIV1 3B infected in human MT4 cells assessed as protection against virus-induced cytopathogenicity after 4 days by MTT assay
Format: functional, organism-based
Conditions: Human immunodeficiency virus 1, 3B, MT4, 96 h
Method in brief: (§2)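 MT-4 cells at 1 × 10⁵ cells/mL infected at multiplicity of infection 0.02, then immediately plated onto serial dilutions of compound (DMSO stocks of 50 mM or higher). After 4 days at 37 °C, viable cells counted by MTT. […] Virus stocks titrated in MT-4 cells as CCID50.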

| SMILES | EC50 |
| --- | --- |
| CCCOc1cc(C#N)cc(OC)c1Oc1nc(Nc2ccc(C#N)cc2)nc2ccccc12 | 13 nM |
| Cc1cc(Br)cc(Br)c1Oc1nc(Nc2ccc(C#N)cc2)nc2ccccc12 | 19 nM |
| Cc1cc(C#N)cc(C)c1Oc1nc(Nc2ccc(C#N)cc2)nc2ccccc12 | 1.8 nM |
| Cc1ccnc2c1NC(=O)c1cccnc1N2C1CC1 [NEVIRAPINE] | 1320 nM |
| CC(C)Nc1cccnc1N1CCN(C(=O)c2cc3cc(NS(C)(=O)=O)ccc3[nH]2)CC1 [DELAVIRDINE] | 479 nM |
| COc1cc(C#N)cc(Cl)c1Oc1nc(Nc2ccc(C#N)cc2)nc2ccccc12 | 4.7 nM |

System: Human immunodeficiency virus 1
Experiment: Ratio of compound EC50 to efavirenz EC50 for HIV1 with reverse transcriptase Y188L mutant
Format: functional
Conditions: not given

| SMILES | Ratio |
| --- | --- |
| Cc1cc(C#N)cc(C)c1Oc1nc(Nc2ccc(C#N)cc2)nc2ccccc12 | 6 |

System: Human immunodeficiency virus 1
Experiment: Antiviral activity against HIV1 with reverse transcriptase L100I mutant infected in human MT4 cells assessed as protection against virus-induced cytopathogenicity after 4 days by MTT assay
Format: functional, organism-based
Conditions: Human immunodeficiency virus 1, MT4, 96 h
Method in brief: as §1

| SMILES | EC50 |
| --- | --- |
| O=C1Nc2ccc(Cl)cc2[C@@](C#CC2CC2)(C(F)(F)F)O1 [EFAVIRENZ] | 32 nM |
| Cc1cc(C#N)cc(C)c1Oc1nc(Nc2ccc(C#N)cc2)nc2ccccc12 | 18 nM |
| Cc1ccnc2c1NC(=O)c1cccnc1N2C1CC1 [NEVIRAPINE] | 2030 nM |
| CC(C)Nc1cccnc1N1CCN(C(=O)c2cc3cc(NS(C)(=O)=O)ccc3[nH]2)CC1 [DELAVIRDINE] | 7950 nM |
| COc1cc(C#N)cc(Cl)c1Oc1nc(Nc2ccc(C#N)cc2)nc2ccccc12 | 110 nM |

System: Human immunodeficiency virus 2
Experiment: Antiviral activity against wild type HIV2 ROD infected in human MT4 cells assessed as protection against virus-induced cytopathogenicity after 4 days by MTT assay
Format: functional, organism-based
Conditions: Human immunodeficiency virus 2, ISOLATE ROD, MT4, 96 h
Method in brief: as §2

| SMILES | EC50 |
| --- | --- |
| CCCOc1cc(C#N)cc(OC)c1Oc1nc(Nc2ccc(C#N)cc2)nc2ccccc12 | > 5200 nM |
| Cc1cc(Br)cc(Br)c1Oc1nc(Nc2ccc(C#N)cc2)nc2ccccc12 | ≥ 14000 nM |
| Cc1cc(C#N)cc(C)c1Oc1nc(Nc2ccc(C#N)cc2)nc2ccccc12 | 32000 nM |
| COc1cc(C#N)cc(Cl)c1Oc1nc(Nc2ccc(C#N)cc2)nc2ccccc12 | > 219000 nM |

System: Human immunodeficiency virus 1
Experiment: Antiviral activity against HIV1 with reverse transcriptase K103N, Y181C mutant infected in human MT4 cells assessed as protection against virus-induced cytopathogenicity after 4 days by MTT assay
Format: functional, organism-based
Conditions: Human immunodeficiency virus 1, MT4, 96 h
Method in brief: as §1

| SMILES | EC50 |
| --- | --- |
| CCCOc1cc(C#N)cc(OC)c1Oc1nc(Nc2ccc(C#N)cc2)nc2ccccc12 | > 5200 nM |
| Cc1cc(Br)cc(Br)c1Oc1nc(Nc2ccc(C#N)cc2)nc2ccccc12 | 350 nM |
| O=C1Nc2ccc(Cl)cc2[C@@](C#CC2CC2)(C(F)(F)F)O1 [EFAVIRENZ] | 110 nM |
| Cc1cc(C#N)cc(C)c1Oc1nc(Nc2ccc(C#N)cc2)nc2ccccc12 | 60 nM |
| Cc1ccnc2c1NC(=O)c1cccnc1N2C1CC1 [NEVIRAPINE] | ≥ 15000 nM |
| CC(C)Nc1cccnc1N1CCN(C(=O)c2cc3cc(NS(C)(=O)=O)ccc3[nH]2)CC1 [DELAVIRDINE] | > 43000 nM |
| COc1cc(C#N)cc(Cl)c1Oc1nc(Nc2ccc(C#N)cc2)nc2ccccc12 | 160 nM |

System: not listed separately
Experiment: Cytotoxicity against human MT4 cells after 4 days by MTT assay
Format: cell-based
Conditions: not given
Method in brief: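 Uninfected MT-4 cells were run in parallel with the antiviral plates and exposed to serial compound dilutions (DMSO stocks of 50 mM or higher) for 4 days at 37 °C. Viability was read by MTT.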

| SMILES | CC50 at 96 h |
| --- | --- |
| CCCOc1cc(C#N)cc(OC)c1Oc1nc(Nc2ccc(C#N)cc2)nc2ccccc12 | 5200 nM |
| Cc1cc(Br)cc(Br)c1Oc1nc(Nc2ccc(C#N)cc2)nc2ccccc12 | 150000 nM |
| O=C1Nc2ccc(Cl)cc2[C@@](C#CC2CC2)(C(F)(F)F)O1 [EFAVIRENZ] | ≥ 6300 nM |
| Cc1cc(C#N)cc(C)c1Oc1nc(Nc2ccc(C#N)cc2)nc2ccccc12 | 203000 nM |
| Cc1ccnc2c1NC(=O)c1cccnc1N2C1CC1 [NEVIRAPINE] | ≥ 15000 nM |
| CC(C)Nc1cccnc1N1CCN(C(=O)c2cc3cc(NS(C)(=O)=O)ccc3[nH]2)CC1 [DELAVIRDINE] | > 43000 nM |
| COc1cc(C#N)cc(Cl)c1Oc1nc(Nc2ccc(C#N)cc2)nc2ccccc12 | 220000 nM |
